Experimental data of several laboratories.
Lines come from different studies, so protocols differ.
SETD7: Histone-lysine N-methyltransferase SETD7 (SETD7, Homo sapiens, UniProt Q8WTS6)
SLC10A2: Ileal sodium/bile acid cotransporter (SLC10A2, Homo sapiens, UniProt Q12908)
HSD11B1: 11-beta-hydroxysteroid dehydrogenase 1 (HSD11B1, Homo sapiens, UniProt P28845)
CNR2: Cannabinoid receptor 2 (CNR2, Homo sapiens, UniProt P34972)
CSNK1A1: Casein kinase I isoform alpha (CSNK1A1, Homo sapiens, UniProt P48729)
DRD5: D(1B) dopamine receptor (DRD5, Homo sapiens, UniProt P21918)

Structure (SMILES) | target | test | system | setting | inhibition
O=C1C=CC(=O)c2c(O)cccc21 | SETD7 | cell-free assay | – | 10 µM | 13%
NS(=O)(=O)c1cc2c(cc1Cl)N=CNS2(=O)=O | SLC10A2 | transporter uptake, inhibitor, radiometric | – | 1 mM | 25.3%
COc1cc(NC(C)CCCN)c2ncccc2c1 (centres unmarked) | SETD7 | cell-free assay | – | 10 µM | -19%
C=C(CC)C(=O)c1ccc(OCC(=O)O)c(Cl)c1Cl | HSD11B1 | enzyme activity, inhibitor | – | 20 µM, lysate | < 40%
COc1ccc(-n2nc(OCCCN3CCCCC3)ccc2=O)cc1 | CNR2 | ligand displacement | – | 1 µM | 33.1%
CCCCc1oc2ccccc2c1C(=O)c1cc(I)c(OCCN(CC)CC)c(I)c1 | HSD11B1 | enzyme activity, inhibitor | – | 20 µM, lysate | < 40%
CCN1CCN(Cc2ccc(NC(=O)c3ccc(C)c(/C=C/c4cnc5[nH]ccc5c4OC)c3)cc2C(F)(F)F)CC1 | CSNK1A1 | target engagement in cells, inhibitor, chemoproteomics | A-375 | 5 µM | -58.8%
C=CCSCC1Nc2cc(Cl)c(S(N)(=O)=O)cc2S(=O)(=O)N1 (centres unmarked) | SLC10A2 | transporter uptake, inhibitor, radiometric | – | 1 mM | 57.9%
CCCNc1nc2ccccc2n1Cc1ccc(Cl)cc1 | DRD5 | ligand displacement | – | 10 µM | 69.6%
CC(CCc1ccccc1)NCC(O)c1ccc(O)c(C(N)=O)c1 (centres unmarked) | SLC10A2 | transporter uptake, inhibitor, radiometric | – | 1 mM | 38.6%
O=C(O[C@@H]1Cc2c(O)cc(O)cc2O[C@@H]1c1cc(O)c(O)c(O)c1-c1c([C@H]2Oc3cc(O)cc(O)c3C[C@H]2O)cc(O)c(O)c1O)c1cc(O)c(O)c(O)c1 | SETD7 | cell-free assay | – | 10 µM | 53%
CN(C)C1CCN(CC#Cc2nn(C3CCCC3)c3nc(NCc4ccccc4)ncc23)C1 (centres unmarked) | CSNK1A1 | enzyme activity, inhibitor, FRET | – | 10 µM | 1%
CCC(C)(C)C(=O)O[C@H]1C[C@@H](C)C=C2C=C[C@H](C)[C@H](CC[C@@H]3C[C@@H](O)CC(=O)O3)[C@H]21 | HSD11B1 | enzyme activity, inhibitor | – | 20 µM, lysate | < 40%
CCN(CC)c1ccc(C2Nc3ccc(C(=O)c4ccccc4)cc3NC3=C2C(=O)CC(C)(C)C3)cc1 (centres unmarked) | DRD5 | ligand displacement, radioligand | – | 10 µM | 37%
CN1CCCCC1CCN1c2ccccc2Sc2ccc([S+](C)[O-])cc21 (centres unmarked) | SLC10A2 | transporter uptake, inhibitor, radiometric | – | 1 mM | 73.6%
C=C(C)C(=O)Nc1cc(C(=O)O)cc(C(=O)O)c1 | Galanin receptor type 1 (GALR1, Homo sapiens, UniProt P47211) | cell-free assay, radioligand | – | 10 µM | 22%

Structure (SMILES) | target | test | system | setting | inhibition
C[C@H]1C[C@@H]2[C@H]([C@@H](O)C[C@@]3(C)[C@H]2CC[C@]3(O)C(=O)CO)[C@@]2(C)C=CC(=O)C=C12 | SLC10A2 | transporter uptake, inhibitor, radiometric | – | 1 mM | < 10%
Cc1cc(-c2ccc(/N=N/c3ccc4c(S(=O)(=O)O)cc(S(=O)(=O)O)c(N)c4c3O)c(C)c2)ccc1/N=N/c1ccc2c(S(=O)(=O)O)cc(S(=O)(=O)O)c(N)c2c1O | SETD7 | cell-free assay | – | 10 µM | 101%
CC(=O)N[C@H]1CSSC[C@@H](C(=O)N[C@@H](Cc2c[nH]c3ccccc23)C(N)=O)NC(=O)[C@H](Cc2ccccc2)NC(=O)[C@H](CCCNC(=N)N)NC1=O | Melanocortin receptor 5 (MC5R, Homo sapiens, UniProt P33032) | ligand displacement, radioligand | – | 10 µM, 40 min | 0%
Cc1ccc(Nc2nccc(N(C)c3ccc4c(C)n(C)nc4c3)n2)cc1S(N)(=O)=O | G protein-coupled receptor kinase 5 (GRK5, Homo sapiens, UniProt P34947) | enzyme activity, inhibitor | – | 0.3 µM | -6%
CN1CC(Oc2cnc(C#N)cc2-c2ccn3nc(NC(=O)C4CC4)cc3c2)C1 | Phosphatidylinositol 5-phosphate 4-kinase type-2 alpha (PIP4K2A, Homo sapiens, UniProt P48426) | enzyme activity, inhibitor | – | 1 µM | 3%
O=C(c1ccc(Cl)cc1)N(Cc1ccccc1)C1CCCCC1 | CNR2 | cell-free assay | – | 10 µM | 41.6%
Cc1cn([C@H]2C[C@H](N=[N+]=[N-])[C@@H](CO)O2)c(=O)[nH]c1=O | SLC10A2 | transporter uptake, inhibitor, radiometric | – | 1 mM | < 10%
CCN(c1cc(C#CCN2CCOCC2)cc(C(=O)NCc2c(C)cc(C)[nH]c2=O)c1C)[C@H]1CC[C@H](N(C)CCOC)CC1 | Histone-lysine N-methyltransferase SUV39H1 (SUV39H1, Homo sapiens, UniProt O43463) | enzyme activity, inhibitor | – | 1 µM | 11%
O=C1C=C2CC3(O)COc4c(ccc(O)c4O)C3=C2C=C1O (centres unmarked) | SETD7 | cell-free assay | – | 10 µM | 28%
COc1cc(NC(C)=O)c(Cl)cc1C(=O)Nc1nccs1 | CNR2 | cell-free assay | – | 10 µM | 25%
O=C(Oc1cc(O)cc2c1C[C@@H](OC(=O)c1cc(O)c(O)c(O)c1)[C@@H](c1cc(O)c(O)c(O)c1)O2)c1cc(O)c(O)c(O)c1 | SETD7 | cell-free assay | – | 10 µM | 28%
O=C(NC[C@H]1CN(c2ccc(N3CCOCC3=O)cc2)C(=O)O1)c1ccc(Cl)s1 | Coagulation factor X (F10, Homo sapiens, UniProt P00742) | enzyme activity, inhibitor, absorbance | – | 0.1 µM | 88.6%
CCCCC(CC)CNC(=N)NC(=N)NCCCCCCNC(=N)NC(=N)NCC(CC)CCCC (centres unmarked) | SETD7 | cell-free assay | – | 10 µM | -110%
CCOC(=O)C1=C(COCCN)NC(C)=C(C(=O)OC)C1c1ccccc1Cl (centres unmarked) | SLC10A2 | transporter uptake, inhibitor, radiometric | – | 1 mM | 95.5%
O=C1c2c(O)cccc2Cc2cccc(O)c21 | SETD7 | cell-free assay | – | 10 µM | 8%
CCCN(CCC)S(=O)(=O)c1ccc(C(=O)O)cc1 | SLC10A2 | transporter uptake, inhibitor, radiometric | – | 1 mM | 47.4%
